Bioassay records from PubChem BioAssay.
Most compounds without a hit are left out; they make up all but 12% or so of the library.
WT yeast gro inh: growth inhibition of WT strain, primary screen, mitochondrial fusion inhibitor project, WT and mutant strains, chemical genetic. mitochondrial fusion phenotypic screen. inhibition, % at 10 µM. actives 2.1% (n = 190,000); in the data active means inhibition above about 58%; tested in S. cerevisiae
ROMK primary: ROMK potassium channel modulators, primary screen, cell-based, thallium flux, MLSMR library. ATP-sensitive inward rectifier potassium channel 1 (Homo sapiens), P48048. Tet-inducible ROMK, thallium flux fluorescence; actives lie on both sides. B-score at 10 µM. actives 2% (n = 130,000). AID 1918, 2009;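 active means signal ratio slope over the read window, or its plate-corrected B-score, at least 3 SD from the plate mean, either direction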;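 further: B-score of the F/F0 ratio slope over 7 to 12 s after thallium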
Lmaj promast: Leishmania major promastigote growth inhibition, primary screen. inhibition, % at 10 µM. Leishmania major promastigotes, resazurin fluorescence viability. AID 1063, 2008. actives 9% (n = 200,000); in the data active means inhibition above about 50%;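 further: promastigotes grown with compound for 44 hours at 28 °C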
Diaphorase act: compounds boosting diaphorase resazurin reduction – biochemical, uHTS, resorufin fluorescence, counter-screen for diaphorase-coupled primary assays, primary screen | Diaphorase/resazurin coupled assay, 16 min; active compounds read high; 1 = vehicle wells, 0 = NADH-free wells | activation factor at 20 µM | actives 0.005% (n = 190,000);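 active means diaphorase activity raised at least twofold by the compound at 20 µM; inactive means activation factor below 2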
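Material: Clostridium kluyveri diaphorase, purified enzyme; Quantity: enzyme 0.07 U/mL final; Medium: HEPES pH 7.4 buffer with MgCl2 and Tween 20; Dosing: single compound dose of 20 µM, 1% DMSO final; Schedule: 16 min reaction at room temperature; Measured by: red resorufin fluorescence at 544/590 nm excitation/emission.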
Diaph inh CS: diaphorase inhibitors and chemical oxidizers, primary screen, counter-screen for diaphorase-coupled primary assays, biochemical, uHTS, resorufin fluorescence. actives 0.69% (n = 190,000). inhibition, % at 20 µM. AID 1217, 2008. diaphorase resazurin-to-resorufin fluorescence, NADH, 16 min; bacterial (C. kluyveri) enzyme, not human;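 active means primary screen inhibition at 20 µM above a set limit, cut at about 50% in these data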
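Assay system: diaphorase enzyme from Clostridium kluyveri. Quantity: enzyme working solution with 0.14 U/mL diaphorase. Schedule: reaction incubation of 16 min at room temperature. Technique: resorufin fluorescence, excitation 544 nm, emission 590 nm. Controls: No-NADH positive control and DMSO neutral control.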
Cl transport mod: KCC2 cotransporter modulators, thallium flux, primary screen, cell-based, HEK293 KCC2, FluoZin-2 fluorescence, MLSMR; Solute carrier family 12 member 5 (Homo sapiens), Q9H2X9; KCC2 cells, thallium flux FluoZin-2 fluorescence; B-score of Tl+ flux slope (higher = more flux/activation; lower = inhibition) at 10 µM; actives 2.2% (n = 190,000);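 active means thallium flux slope and its plate-corrected score both differing from the plate sample mean at a set confidence after two filtering rounds, in either direction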;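 further: slope of fluorescence scaled to starting intensity during 10 to 20 s after thallium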
Large screens that a line does not name were inactive.

Cc1cc(C)nc(N2CCC(C(=O)NCCc3ccc(F)cc3)CC2)n1	WT yeast gro inh 69
C=C(C)C(=O)N1CC2(CC(c3cccc(NC(=O)/C(C)=C\C)c3)=NO2)C[C@H]1C(N)=O (stereo not given in full)	none (no result: WT yeast gro inh, ROMK primary, Lmaj promast, Diaphorase act, Diaph inh CS)
CN(C)C(CNc1ncnc2sc3c(c12)CCCC3)c1ccco1 (stereo not given)	none
C#CCNC(=O)C1=C[C@@H](c2ccc(C#C)cc2)[C@H](CCCO)[C@@H](OCC)O1	none (no result: ROMK primary)
CCc1ccc(NC(=O)c2ccc(C3SCC(=O)N3CCc3ccccc3)cc2)cc1 (stereo not given)	Lmaj promast 93 (no result: WT yeast gro inh, ROMK primary)
COc1ccc(NS(=O)(=O)c2cc(NC(=O)C3CC3)ccc2N2CCOCC2)cc1	none
CCC1(C)Cc2c(sc3nc(NN)n(C)c(=O)c23)CO1 (stereo not given)	Lmaj promast 95
NC(=O)CN(c1ccc([N+](=O)[O-])cc1)S(=O)(=O)c1ccccc1	none (no result: Diaphorase act, Diaph inh CS)
Cc1cc(O)c(Oc2cc(C)cc(O)c2O)c(O)c1	Diaph inh CS 71 (no result: ROMK primary)
COC(=O)c1cc(NC(=O)c2cccc(Cl)c2)c(=O)oc1/C=C/Nc1cc(C)cc(C)c1	ROMK primary -5.8
Cc1[nH][nH]c(=O)c1C=NCc1cccc(C(F)(F)F)c1	none
CCN(CC)c1ncnc2c1cnn2Cc1ccc(Cl)cc1	none
CC1=C(C(=O)OCc2ccc3c(c2)OCO3)C(c2ccc(O)c([N+](=O)[O-])c2)NC(=O)N1 (stereo not given)	Diaph inh CS 52
CC(C)(C)n1nnnc1C(c1cccs1)N(Cc1cccnc1)Cc1ccccc1Cl (stereo not given)	WT yeast gro inh 74, Lmaj promast 100 (no result: ROMK primary)
Cc1ccc(C(C[N+](=O)[O-])c2c(N)n(C)c(=O)n(C)c2=O)cc1 (stereo not given)	none (no result: WT yeast gro inh, Lmaj promast, Diaphorase act, Diaph inh CS)
O=C(Nc1nc2ccc(SC(F)F)cc2s1)c1ccc2c(c1)S(=O)(=O)c1ccccc1C2=O	Lmaj promast 86
O=C(NCc1ccccc1)C1=C[C@@H](c2csc3ccccc23)C[C@@H](OCc2ccc(CO)cc2)O1	Lmaj promast 73.9 (no result: ROMK primary)
Cc1cccc(NC(=O)c2ccc(S(=O)(=O)N3CCOCC3)cc2)n1	none
CCN(CCCNC(=O)CC(C(=O)N1CCc2ccccc21)n1ccnc1)c1cccc(C)c1 (stereo not given)	Lmaj promast 100
CCCOC(=O)c1ccc(Oc2cn[nH]c2-c2ccc(OC)cc2O)cc1	WT yeast gro inh 78.5, Lmaj promast 84.6 (no result: Cl transport mod)
COc1ccc(CCNC(=O)CO/N=C/c2cc3c(cc2Br)OCO3)cc1OC	none
O=c1c(Cl)c(Nc2cccc(Cl)c2)cnn1-c1nc2ccccc2s1	Lmaj promast 56
O=C(CN1CCC(NC(=O)Cc2ccccc2)CC1)Nc1cccc2ccccc12	none
COc1cc(/C=C(\C#N)c2nc3ccc(C)cc3[nH]2)c([N+](=O)[O-])cc1OC	Lmaj promast 98.2 (no result: Cl transport mod)
Cc1nnc2sc(SCC(=O)Nc3nccs3)nn2c1=O	Lmaj promast 92.0 (no result: ROMK primary)
O=C(CN1C(=O)/C(=C\c2cccc(F)c2)Oc2ccccc21)N1CCN(c2ccccn2)CC1	Lmaj promast 50
O=C(CN1CCN(Cc2ccc3c(c2)OCO3)CC1)Nc1ccc2c(c1)OCO2	Lmaj promast 91.8
CC1(C)CC2CC(C)(CN2S(=O)(=O)c2ccc(C(=O)Nc3cccc(S(=O)(=O)N4CCOCC4)c3)cc2)C1 (stereo not given)	Lmaj promast 99 (no result: ROMK primary)
Cc1ccc(C2=N/C(=C\c3cccnc3)C(=O)O2)cc1	Lmaj promast 66.2
O=C(CCN1C(=O)C2C3CCC(C3)C2C1=O)Nc1ccc([N+](=O)[O-])cc1 (stereo not given)	none
Cc1ccc(-c2csc3ncnc(N4CCc5ccccc5C4)c23)cc1	WT yeast gro inh 66 (no result: ROMK primary)
C=CCNc1nc(N(c2ccccc2)c2ccccc2)nc(-n2ccnc2)n1	Lmaj promast 55
CNC(=O)c1nn(-c2ccc(Cl)cc2)ccc1=O	WT yeast gro inh 98 (no result: ROMK primary)
CCN1CCCC1CNC(=O)c1cc2c(C)nc3ccccc3c2o1 (stereo not given)	Lmaj promast 100 (no result: ROMK primary)
Cc1ccc(NC(=S)N(CCCN2CCC(C)CC2)Cc2ccco2)cc1C	Lmaj promast 82
Cc1cc(C(=O)CN2CCCC(C)C2)c(C)n1-c1ccc(F)cc1 (stereo not given)	Lmaj promast 73 (no result: ROMK primary)
CC(=O)c1c(N2CCN(Cc3ccccc3)CC2)nc(=S)n(Cc2ccccc2)c1C	Lmaj promast 63
COC(=O)C(=C/C(C)=C/c1cccnc1)C(=O)OC	Lmaj promast 71
O=C(CSc1nnc(-c2cccnc2)n1CCN1CCCCC1)Nc1cccc(Cl)c1	none
O=C(N/N=C/C(Br)=C/c1ccccc1)NC1CCCCC1	WT yeast gro inh 90
S=C(NCCCN1CCOCC1)N1CCN(c2nc(-c3ccccc3)cs2)CC1	Lmaj promast 83
CCOC(=O)N1c2ccccc2Sc2ccccc21	none
CCNS(=O)(=O)c1ccc(Br)c(OC)c1	none (no result: Cl transport mod)
C=CCC(C)(NCc1ccccc1)c1ccco1 (stereo not given)	none (no result: ROMK primary)
Cc1ccccc1CNC(=O)c1ccc(CSCc2ccccc2)cc1	none (no result: ROMK primary, Cl transport mod)
Cc1cc(NC(=O)CSc2nncc(=O)n2N)no1	none
CN1CCN(C(=O)c2cc3nc(-c4ccccc4)cc(-c4ccccc4)n3n2)CC1	Lmaj promast 95
O=C(c1ccc(Cl)cc1)c1nnc(-c2ccncc2)o1	none
COc1cc(OC)cc(C(=O)N[C@H](C(=O)Nc2nnc(C3CC3)s2)C(C)C)c1	none
COc1nc(Nc2ccc([N+](=O)[O-])cc2)nc(NC2CCCCC2)n1	WT yeast gro inh 88.0, Lmaj promast 89.0
COC(=O)c1ccc(-n2c(C)cc(C(=O)CCl)c2C)cc1	Lmaj promast 101 (no result: ROMK primary)
